Screens: PubChem BioAssay, several laboratories
MC4R antagonist = human MC4R antagonism in cAMP assay | AID 540295 | MC4R-expressing cells, MTII-stimulated cAMP, LANCE TR-FRET | 0.48% of 360,000 active | P32245 | inhibition, % at 6.5 µM;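 active = inhibition above its plate's cutoff, the mean of tested wells on that plate plus 3 SD, cut at about 29% in these data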;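 also: 0% = Melanotan II alone and 100% = Melanotan II plus saturating MCL0020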
Target sequence (P32245 whole entry, looked up): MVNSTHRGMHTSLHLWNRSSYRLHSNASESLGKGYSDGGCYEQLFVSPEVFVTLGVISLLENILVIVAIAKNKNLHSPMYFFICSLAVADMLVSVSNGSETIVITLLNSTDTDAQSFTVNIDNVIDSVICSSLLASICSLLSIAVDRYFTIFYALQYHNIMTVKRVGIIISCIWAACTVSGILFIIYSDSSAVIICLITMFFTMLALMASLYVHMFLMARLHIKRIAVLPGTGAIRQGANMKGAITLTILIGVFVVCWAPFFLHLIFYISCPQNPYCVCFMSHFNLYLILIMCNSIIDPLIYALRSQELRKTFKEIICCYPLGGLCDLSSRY
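Assay system: human MC4R-expressing U2OS cells; reagent: Melanotan II stimulation of cells; dosing: 6.5 µM single dose; timing: compound 30 min, challenge 1 h, detection 1 h; signal: TR-FRET cAMP assay; replicates: one well per compound, no replicates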
SMARCA2 act = activators of SMARCA2 function; 1% of 370,000 active; MG213 cells, MMTV-luciferase reporter, dexamethasone, overnight; activation, % at 9.1 µM; in the data active = activation above about 7.8%;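 also: 0% = vehicle wells and 100% = reference activator wells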
F508del corr = correctors of CFTR F508del function in bronchial epithelial cells; CFBE cells, YFP halide quenching; stimulated with forskolin plus potentiator P3; % fluorescence drop versus neutral controls; 0.36% of 350,000 active; AID 720511; activity (quench increase), % at 7.58 µM;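 active = mean added fluorescence quench of at least 8% versus neutral control, with both replicates also reaching 8%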;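 also: cells transiently co-express mutant CFTR-F508del with the halide-sensitive YFP; corrector assay measuring rescue of mutant channel to the surface after 24 h compound exposure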
MC4R ag barr = human MC4R agonism via beta-arrestin; P32245; U2OS MC4R beta-arrestin complementation, luminescence; percent of melanotan II response, DMSO zero; activation, % at 8.9 µM; 0.98% of 360,000 active; AID 540308;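 active = activation above a per-plate cutoff, the mean activation of sample wells on that plate plus 3 SD, cut at about 8% in these data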
MC4R barr conf = human MC4R beta-arrestin agonism confirmation; shares compounds with MC4R ag barr; U2OS MC4R beta-arrestin recruitment, luminescence; scaled DMSO 0%, Melanotan II 100%; activation, % at 8.9 µM; 31% of 2,400 active;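 active = mean activation across replicates above the hit cutoff set in the earlier primary screen, cut at about 8% in these data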
MOR-DOR barr ag = activates mu-delta opioid heterodimer, MC4R agonist counter-screen; shares compounds with MC4R ag barr; U2OS PathHunter beta-arrestin, beta-gal luminescence; percent of deltorphin B response, DMSO zero; activation, % at 9.2 µM; 5.8% of 2,400 active; AID 602194;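 active = mean activation across replicates exceeds the hit threshold derived in the earlier primary screen, cut at about 18% in these data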;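 also: 100% = deltorphin B at 0.9 µM final and 0% = DMSO alone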
Numbers without * were called inactive; · = no result shown. The list is not random: actives were taken first. Their share in the collection is about 2.1%.

SMILES	MC4R antagonist	SMARCA2 act	F508del corr	MC4R ag barr	MC4R barr conf	MOR-DOR barr ag
O=C(N/N=C/c1cccc(O)c1)c1ccc(COc2ccccc2Br)cc1	2	1	·	13*	6	3
COCC(=O)N1C[C@H]2[C@@H](c3ccccc31)[C@H](CO)N2C(=O)C1CCOCC1	·	·	3	·	·	·
CO[C@H]1CC[C@H]2CCN(C)C(=O)[C@@H](C)[C@@H](OC)CN(C)C(=O)c3cc(C#N)ccc3OC[C@@H]1O2	·	·	-3	·	·	·
CSCCC(NS(=O)(=O)c1ccc(Cl)cc1)C(=O)OCC(=O)c1c(C)[nH]c2ccccc12 (configuration not stated)	-11	-3	·	12*	3	9
O=C(COC(=O)c1nn(-c2ccccc2C(F)(F)F)cc1O)c1ccc(OC(F)F)cc1	0	-1	-3	11*	2	2
COc1ccc(Cl)cc1Nc1nc(-c2sc(NC(=O)c3ccco3)nc2C)cs1	10	2	3	-1	·	·
COc1cccc(-c2cc(NC=O)c3ncc(-c4ccc(F)c(Cl)c4)n3c2)c1	8	-2	0	16*	10*	6
CCCCNS(=O)(=O)c1ccc(NC(=O)C2c3ccccc3Oc3ccccc32)cc1	3	-4	·	13*	13*	6
Cc1cc(C)cc(NC(=O)CN2CCC(NC(=O)c3cccc(F)c3)CC2)c1	4	0	-7	-2	·	·
CC(C)(C)CC(=O)Nc1ccc(-c2nnc3n2CCCCC3)cc1	9	0	-2	0	·	·
C[C@@H]1CN([C@@H](C)CO)C(=O)c2cc(C#CC3(O)CCCC3)cnc2O[C@@H]1CN(C)C(=O)C1CCC1	·	·	-2	·	·	·
CCN(Cc1ccccc1)S(=O)(=O)c1ccc(S(=O)(=O)N(Cc2ccccn2)Cc2ccco2)cc1	-2	-1	·	13*	4	3
O=c1cc(NCCCO)c2ccccc2o1	8	-3	·	-2	·	·
Cc1ccc(C2CC(c3cccs3)=NN2C(=O)CCl)cc1 (configuration not stated)	21	-6	0	10*	4	27*
S=c1[nH]nc(COc2ccccc2)n1/N=C/c1c(Cl)cccc1Cl	6	-2	3	11*	2	4
COc1ccc(Nc2nc(NCc3cccs3)nc3ccsc23)cc1OC	-3	3	1	-1	·	·
O=C(N[C@@H]1CC[C@H](CCNC(=O)c2ccccc2F)O[C@@H]1CO)c1ccc2c(c1)OCO2	·	·	-1	·	·	·
COc1cccc(/C=N/Nc2ccc([N+](=O)[O-])cn2)c1O	-3	-2	·	23*	15*	5
Cc1cccc(NC(=S)N/N=C/c2ccc(Cl)c([N+](=O)[O-])c2)c1	18	-1	·	22*	5	9
Cn1c2ccccc2c2cc([N+](=O)[O-])ccc21	4	-3	-1	3	·	·
COc1cccc(C(=O)N2C[C@H]3[C@@H](c4ccccc42)[C@H](CO)N3C(=O)c2ccc(F)cc2)c1	·	·	2	·	·	·
COc1ccccc1-c1cc(NC=O)c2ncc(-c3ccc(F)cc3)n2c1	14	-2	2	18*	18*	4
Cc1cccc(NC(=O)c2cccc3c2C(=O)c2ccccc2-3)c1	5	-2	·	33*	8.3*	9
Cc1ccc(NC(=O)OCc2cc(-c3ccccc3)on2)cc1	-5	0	-1	11*	1	6
Cc1ccc(C(=O)N/N=C/c2ccc(-c3cccc(Cl)c3)o2)cn1	1	-3	1	-3	·	·
SMILES	MC4R antagonist	SMARCA2 act	F508del corr	MC4R ag barr	MC4R barr conf	MOR-DOR barr ag
CCOC(=O)CSc1nc2cc(OCC)ccc2cc1C#N	-2	7	·	31*	5	10
COc1ccc(C(=O)CSc2nnc(CNc3ccc(C)cc3C)o2)cc1	9	-3	·	11*	11*	12
O=C(Nc1ccc(N2CCCC2)cc1)c1cccc(Cl)c1	-5	4	1	11*	0	11
O=C(CN1CCOCC1)Nc1cccc(C(=O)Nc2cccc(C(F)(F)F)c2)c1	3	-3	·	-3	·	·
Cc1c(C(=O)Nc2cccc([N+](=O)[O-])c2)csc1-c1ccccc1	3	3	·	14*	2	10
COc1ccc(NC(=O)Cn2cnc3c(cnn3-c3ccc(C)c(C)c3)c2=O)c(OC)c1	0	0	·	12*	15*	7
C(=N\NC1=Nc2cccc3cccc1c23)/c1cccnc1	2	3	2	-2	·	·
O=C(O)CCC(NC(=O)c1ccc(Cl)cc1)C(=O)O (configuration not stated)	6	0	2	0	·	·
CCn1c2ccccc2c2cc(NC(=O)COc3ccccc3)ccc21	-7	-2	·	26*	2	3
CCOC(=O)Cc1ccc(Nc2nc(NCc3cccs3)nc3ccsc23)cc1	-3	-3	-1	15*	-4	5
COc1ccc(NC(=O)c2ccccc2NC(=O)c2ccccc2)cc1	3	2	2	9.6*	2	5
O=C(Nc1ccccc1Oc1ccccc1)c1cc([N+](=O)[O-])ccc1Cl	12	-6	·	14*	-1	6
Cc1c(-c2ccc(F)cc2)nc(N)c(C#N)c1-c1ccco1	3	1	·	15*	3	7
O=C(NCc1csc(-c2cccs2)n1)Nc1cccc(Cl)c1	0	-6	-1	9.8*	3	6
COc1ccc(-c2cc3ccccc3oc2=O)cc1NC(=O)c1ccc(Br)o1	3	5	·	13*	3	3
C[C@@H]1CN([C@@H](C)CO)C(=O)c2cc(NC(=O)c3ccccc3)ccc2O[C@@H](C)CCCCO[C@@H]1CN(C)Cc1ccc2c(c1)OCO2	·	·	0	·	·	·
COC(=O)c1c(NC(=O)C(C)(C)C)sc2c1CCN(Cc1ccccc1)C2	-9	-1	-1	11*	6	5
CN(C)CCCNC(=O)C[C@@H]1CC[C@@H]2[C@@H](COc3ccc(NC(=O)c4ccccc4F)cc3C(=O)N2C)O1	·	·	0	·	·	·
